Screening data as filed in PubChem BioAssay.
L major viab: Leishmania major promastigote growth inhibition; Leishmania major promastigotes, resazurin fluorescence viability; inhibition, % at 10 µM; actives 9% (n = 200,000); AID 1063; in the data active means inhibition above about 50%;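 further: promastigotes grown with compound for 44 hours at 28 °C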
HSF1 inh: HSF1 inhibition; activity change, negative = inhibition, % at 7.5 µM (by protocol); NIH3T3-HGL HSE-luciferase, MG132-induced, luminescence 8 h; stronger effect = lower value; actives 0.77% (n = 300,000); AID 2098;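 active means more than half of replicate wells show activity change below -50%, luminescence cut by over half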;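 further: luciferase reports HSF-1 transcriptional activity via heat shock element; 0% = median of DMSO wells and -100% = zero luminescence signal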
T cruzi repl: T. cruzi replication inhibition | actives 1.4% (n = 300,000) | inhibition, % (test concentration not listed) | AID 1885 | T. cruzi beta-gal in NIH3T3, luminescence, 90 h;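 active means mean inhibition across valid replicates above about 55%, limit read from the data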;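 further: signal also drops with host cell toxicity which is not excluded here; 0% = plate median of DMSO wells and 100% = zero luminescence signal; higher percent means less beta-gal luminescence so fewer parasites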
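System: Mouse NIH/3T3 fibroblasts infected with β-gal-expressing T. cruzi Tulahuen C4 | Quantity: NIH/3T3 cells, 5,000 per well | Reagent: 5000 reporter trypomastigotes per well | Dosing: Compound pinned at 50 nL/well, DMSO | Schedule: 3 h host attachment, then at least 90 h co-culture | Detection: GalScreen luminescence, 60 min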
HSF-1 act: increases HSF-1 driven luciferase reporter signal. AID 504408. NIH3T3-HGL HSF-1 luciferase reporter, MG132, 8 h; 100% = twice DMSO control signal. actives 1.7% (n = 300,000). activation, % at 9 µM;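 active means mean replicate activation of at least 50% with a set share of replicates each reaching 50%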;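 further: 0% = median of the neutral control wells and 100% = twice that signal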
Hsp70 activator: switches on Hsp70 transcription. actives 0.04% (n = 200,000). AID 1203. activation, % at 10 µM. HeLa Hsp70 promoter luciferase reporter, luminescence; scaled: vehicle 0, proteasome-inhibitor control 100%;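 active means activation above the mean across all tested compounds plus 3 SD, cutoff set per campaign, cut at about 5.5% in these data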;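 further: 100% = MG132 at 30 µM as the positive control and 0% = DMSO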
* marks the source's active call; other numbers are inactive results. This is one part of a sample in which hits are shown more often than they occur.

Results for Cc1cccc2c1-c1sc(C(=O)Nc3nccs3)cc1CO2 ?
L major viab: 24.3; HSF1 inh: 30.0; T cruzi repl: -9.2; HSF-1 act: 55.9*; Hsp70 activator: -0.1

How did CC(C)(C)c1ccc(S(=O)(=O)/N=C2\C=C(NS(=O)(=O)c3ccccc3)C(=O)c3ccccc32)cc1 do in these assays?
HSF1 inh: 16.7; T cruzi repl: -6.0; HSF-1 act: 39.3

What do the screens show for `COc1cscc1C(=O)O`?
HSF1 inh: -0.4; T cruzi repl: 1.3; HSF-1 act: 5.1

What do the screens show for `O=C(Nc1nnc(C2=COCCO2)o1)c1ccc(S(=O)(=O)N2CCCCC2)cc1`?
L major viab: 3.7; HSF1 inh: 0.4; T cruzi repl: -8.1; HSF-1 act: -7.5; Hsp70 activator: -0.1

Results for Cc1nc(Nc2ccccc2)sc1-c1ccccc1 ?
L major viab: -1.2; HSF1 inh: 45.7; T cruzi repl: 10.3; HSF-1 act: 58.7*; Hsp70 activator: -0.1

Results for CCOc1ccc(NC(=O)c2ccncc2)cc1 ?
L major viab: -2.2; HSF1 inh: -4.0; T cruzi repl: -0.6; HSF-1 act: 6.2; Hsp70 activator: -0.3

What do the screens show for `CCOC(=O)C1CCN(C(=O)C(=O)c2cn(CC(=O)N3CCCCCC3)c3ccccc23)CC1`?
HSF1 inh: 0.6; T cruzi repl: 62.2*; HSF-1 act: 18.3

What do the screens show for `CCOC(=O)C1C(c2ccc(O)c(OC)c2)NC(=S)NC1(O)C(F)(F)F` (configuration not stated)?
L major viab: -1.9; HSF1 inh: -2.8; T cruzi repl: -13.4; HSF-1 act: -4.0; Hsp70 activator: -0.4

Results for Cc1ccc2ncnc(Nc3ccccc3)c2c1 ?
L major viab: 64.7*; HSF1 inh: 1.1; T cruzi repl: 2.7; HSF-1 act: 11.9; Hsp70 activator: -0.3

What do the screens show for `CCC(C)C(NC(N)=O)C(=O)Nc1ccc(C)c(Cl)c1` (configuration not stated)?
L major viab: 58.4*; HSF1 inh: -5.9; T cruzi repl: 2.0; HSF-1 act: 17.1; Hsp70 activator: -0.3
